Measured values published in ChEMBL document CHEMBL4715729, “UPLC-QTOFMS(E)-Guided Dereplication of the Endangered Chinese Species Garcinia paucinervis to Identify Additional Benzophenone Derivatives” (J Nat Prod, 2016).

Columns and labels:
Format in all cases: functional, cell-based
MDA-MB-231 = assay: Cytotoxicity against human MDA-MB-231 cells assessed as reduction in cell viability measured after 48 hrs by WST assay; conditions: MDA-MB-231, 48 h
Summary of the method: (§1)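 Cells grown at 37 °C, 5% CO2 with 10% fetal calf serum and penicillin/streptomycin: MCF7 and MDA-MB-231 in DMEM glucose, SKBR3 in DMEM F12 glutamine. Seeded at 12×10^3 cells/well, dosed after 24 h at 5–200 μM from DMSO stocks (DMSO […]) for 48 h. Doxorubicin positive control. Read-out was 10% WST for 1 h in the dark, absorbance at 440 nm. Triplicate, % inhibition versus control, IC50 estimated.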

SK-BR-3 = assay: Cytotoxicity against human SK-BR-3 cells assessed as reduction in cell viability measured after 48 hrs by WST assay; conditions: SK-BR-3, 48 h; summary of the method: as §1
MCF7 = assay: Cytotoxicity against human MCF7 cells assessed as reduction in cell viability measured after 48 hrs by WST assay; conditions: MCF7, 48 h; summary of the method: as §1

Measured: IC50

CC(C)=CCC/C(C)=C/C[C@]1(CC=C(C)C)C(=O)C(O)=C(C(=O)c2ccc(O)c(O)c2)C1=O
< 10 µM: all assays above

CC(C)=CCC/C(C)=C/C[C@@]1(CC=C(C)C)C(=O)C2=C(OC(C)(C)C[C@H]2c2occc(=O)c2O)C(C(=O)c2ccc(O)c(O)c2)=C1O
< 10 µM: all assays above

CC(C)=CCC/C(C)=C/CC1(CC=C(C)C)C(=O)C(C(=O)c2ccc(O)c(O)c2)=C2OC(C)(C)C(O)C3OC23C1=O (stereo not given)
< 10 µM: all assays above

CC(C)=CCC/C(C)=C/C[C@]1(CC=C(C)C)C(=O)C2=C(OC(C)(C)C[C@H]2c2occc(=O)c2O)C(C(=O)c2ccc(O)c(O)c2)=C1O
< 10 µM: all assays above

CC(C)=CCC/C(C)=C/CC1(CC=C(C)C)C(=O)C(C(=O)c2ccc(O)c(O)c2)=C2OC(C)(C)CC3OC23C1=O (stereo not given)
< 10 µM: all assays above
